Laboratory results reported in ChEMBL document CHEMBL4138224, “DNA intercalators based on (1,10-phenanthrolin-2-yl)isoxazolidin-5-yl core with better growth inhibition and selectivity than cisplatin upon head and neck squamous cells carcinoma” (Eur J Med Chem, 2018).
The source made the active and inactive calls. The calls are words filed in the database; no cut-off is given here.

Experiments:
Bos taurus [1] = species on record: Bos taurus; assay: Induction of calf thymus B DNA intercalation at 36 uM by CD spectra method
Procedure, shortened: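 CD titration at 25 °C in quartz cells: fixed ct-DNA (12.6 μM in base pair) with compound added from a 4.26 mM DMSO stock, final 0 to about 35 μM. Each spectrum is an average of 5 runs with 5 min equilibration before each scan, corrected for dilution, cell and solvent.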

[2] = Selectivity index, ratio of IC50 for human 184B5 cells to IC50 for human HN6 cells; format: toxicity; conditions: 184B5 cells versus HN6 cells, read-out: Ratio IC50
HeLa = assay: Cytotoxicity against human HeLa cells assessed as decrease in cell viability after 24 hrs by MTT assay; format: functional, cell-based
Procedure, shortened: (§1)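 Cells seeded at 1×10^4 per well in complete medium with 10% FBS and antibiotics, 37 °C, 5% CO2. Washed with serum-free medium, then exposed to compounds for 24 h. MTT (5 mg/mL) added for a further 4 h, formazan dissolved in DMSO, absorbance read at 490 nm. Triplicates; IC50 obtained by non-linear regression of dose-response curves.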

Bacteria = assay: Induction of bacterial pGEM-T easy DNA intercalation assessed as topoisomerase 1-mediated conversion of relaxed plasmid DNA to negatively supercoiled DNA at 10 nM after 30 mins by agarose-gel electrophoresis method
Procedure, shortened: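 Relaxed pGEM-T Easy plasmid was made by Topo I treatment of supercoiled plasmid. Stopped with SDS/proteinase K (30 min, 50 °C). Run on 1% agarose in TBE, ethidium bromide stain; relaxed-to-supercoiled conversion scored.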

WSU-HN13 [3] = assay: Potency index, ratio of cisplatin IC50 to test compound IC50 for human HN13 cells; format: functional
[4] = Potency index, ratio of cisplatin IC50 to test compound IC50 for human HN6 cells; format: functional
[5] = Selectivity index, ratio of IC50 for human 184B5 cells to IC50 for human HN13 cells; format: toxicity; conditions: 184B5 cells versus HN13 cells, read-out: Ratio IC50
184B5 = assay: Cytotoxicity against human 184B5 cells assessed as decrease in cell viability after 24 hrs by MTT assay; format: cell-based; conditions: 184B5, 24 h; procedure, shortened: as §1
WSU-HN13 [6] = assay: Cytotoxicity against human HN13 cells assessed as decrease in cell viability after 24 hrs by MTT assay; format: functional, cell-based; conditions: WSU-HN13, 24 h; procedure, shortened: as §1
[7] = Cytotoxicity against human HN6 cells assessed as decrease in cell viability after 24 hrs by MTT assay; format: functional, cell-based; conditions: HN-6, 24 h; procedure, shortened: as §1
Bos taurus [8] = species on record: Bos taurus; assay: Induction of calf thymus B DNA intercalation assessed as DNA melting temperature at 31 uM by UV-vis spectrophotometric method (reference value: 354K)
Procedure, shortened: (§2)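 ct-DNA (31 μM in base pair) mixed with 31 μM compound, taken as saturating, in PBS. Absorbance at 260 nm monitored while heating 308 to 388 K at 1 K/min with a Peltier unit, giving melting curves. Binding constants estimated from the melting data.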

[9] = Selectivity index, ratio of IC50 for human 184B5 cells to IC50 for human HeLa cells; format: toxicity; conditions: 184B5 cells versus HeLa cells, read-out: Ratio IC50
Bos taurus [10] = species on record: Bos taurus; assay: Induction of calf thymus B DNA intercalation assessed as drug binding constant at DNA melting temperature at 31 uM by UV-vis spectrophotometric method; procedure, shortened: as §2

Activity (Bos taurus [1])	Activity (Bacteria)	Tm (Bos taurus [8]) [°C]	K (Bos taurus [10])	Structure (SMILES)	selectivity ratio [2]	IC50 (HeLa) [µM]	Ratio IC50 (WSU-HN13 [3])	Ratio IC50 [4]	selectivity ratio [5]	IC50 (184B5) [µM]	IC50 (WSU-HN13 [6]) [µM]	IC50 [7] [µM]	selectivity ratio [9]
Active	Active	84.9	4.53 ×10⁴ /M	COc1ccccc1CN1O[C@H](CO)C[C@@H]1c1ccc2ccc3cccnc3c2n1 (relative stereo)	51.4	13.3	9.2	3.4	72	324	4.5	6.3	24.3
Active	Active	81.9	9.26 ×10³ /M	COc1ccccc1CN1O[C@@H](CO)C[C@@H]1c1ccc2ccc3cccnc3c2n1 (relative stereo)		40.2				381	25.4	24.8	
